Experimental data from paper PMC12334608 (Nature Communications, 2025).
Substitutions are numbered along the chain they refer to. “And” between values parts separate entries of the source, which are not always exact repeats. Equal values may be shown once.

What was measured:
apo ACOX-1.1 [1] = target: T1, apo ACOX-1.1 (Caenorhabditis elegans, UniProt O62140); experiment: Enzyme-coupled kinetic assay, wild-type apo ACOX-1.1; assay type: biochemical, C. elegans; details: EC50 for ATP
T1 sequence (O62140 1-674): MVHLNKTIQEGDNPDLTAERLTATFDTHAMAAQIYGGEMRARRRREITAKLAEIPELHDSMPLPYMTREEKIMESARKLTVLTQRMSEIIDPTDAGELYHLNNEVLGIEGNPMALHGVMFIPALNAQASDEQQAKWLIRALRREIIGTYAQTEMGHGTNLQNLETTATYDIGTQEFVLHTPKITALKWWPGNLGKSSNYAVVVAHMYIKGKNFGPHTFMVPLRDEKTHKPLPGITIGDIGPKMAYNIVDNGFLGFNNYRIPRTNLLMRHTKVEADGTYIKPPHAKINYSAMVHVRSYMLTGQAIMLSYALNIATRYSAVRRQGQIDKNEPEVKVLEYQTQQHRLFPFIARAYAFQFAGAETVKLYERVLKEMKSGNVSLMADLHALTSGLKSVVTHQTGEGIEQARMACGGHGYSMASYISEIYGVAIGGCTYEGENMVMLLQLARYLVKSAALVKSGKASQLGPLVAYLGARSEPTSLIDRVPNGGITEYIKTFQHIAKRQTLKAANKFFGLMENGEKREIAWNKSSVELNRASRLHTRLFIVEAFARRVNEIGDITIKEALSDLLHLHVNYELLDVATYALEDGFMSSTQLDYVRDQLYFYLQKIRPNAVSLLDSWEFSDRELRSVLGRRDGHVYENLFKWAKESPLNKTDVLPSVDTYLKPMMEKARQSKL

ACOX-1.1 [2] = target: T2, ACOX-1.1 (Caenorhabditis elegans, UniProt O62140); experiment: Enzyme-coupled kinetic assay, wild-type ACOX-1.1 as purified; assay type: biochemical, C. elegans
T2 sequence (O62140 1-674): T1 sequence (O62140 1-674)

ACOX-1.1 [3] = target: T2, ACOX-1.1; experiment: ATP hydrolysis by HPLC; assay type: biochemical, C. elegans; details: 1 h incubation
ACOX-1.1(H396G) = experiment: Enzyme-coupled kinetic assay, ACOX-1.1; assay type: biochemical, C. elegans; details: 10 μM FAD, various ATP
Method in brief: (§1)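 Coupled H2O2 assay on a plate reader using the mutant enzyme (250 nM final). […] Peroxide was coupled through 4-aminoantipyrine (0.82 mM final), phenol (10.6 mM final) and peroxidase, read at 500 nm. Substrate was 25 µM lauroyl-CoA in 50 mM Tris-HCl pH 7.5, 150 mM NaCl, 10 mM MgCl2. Initial rate was taken over a 30 s window at 25–26 °C.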

apo ACOX-1.1 [4] = target: T1, apo ACOX-1.1; experiment: FAD and ATP dissociation constants by fluorescence polarization; assay type: binding, C. elegans; details: KD of ACOX-1.1 for ATP, 4 μM apo ACOX-1.1, 100 nM FAD; 95% CI: 6.1–27.5 μM
ACOX-1.1(K391N) = target: T3, ACOX-1.1(K391N) (Caenorhabditis elegans, UniProt O62140, K391N); experiment: Enzyme-coupled kinetic assay, ACOX-1.1; assay type: biochemical, C. elegans
T3 sequence (O62140 1-674 K391N): T1 sequence (O62140 1-674) with K391N

ACOX-1.1(R536E) = experiment: Enzyme-coupled kinetic assay, ACOX-1.1; assay type: biochemical, C. elegans; details: 10 μM FAD, various ATP
Method in brief: as §1

ACOX-1.1(N437A) = target: T4, ACOX-1.1(N437A) (Caenorhabditis elegans, UniProt O62140, N437A); experiment: Enzyme-coupled kinetic assay, ACOX-1.1; assay type: biochemical, C. elegans
T4 sequence (O62140 1-674 N437A): T1 sequence (O62140 1-674) with N437A

EC50 (apo ACOX-1.1 [1]; 10 μM FAD, 95% CI: 54.8–87.1 μM): 69.4 µM and ~69.4 µM
EC50 (apo ACOX-1.1 [1]; 200 μM FAD, 95% CI: 40.5–328.8 μM): 111 µM
EC50 (ACOX-1.1 [2]): 249 µM
hydrolysis of ATP by ACOX-1.1 (ACOX-1.1 [3]): not hydrolyzed by ACOX-1.1
response of enzyme activity to ATP (ACOX-1.1(H396G)): do not respond to ATP
Kd (apo ACOX-1.1 [4]): 20.7 µM
response of enzyme activity to ATP (ACOX-1.1(K391N)): did not respond to ATP
response of enzyme activity to ATP (ACOX-1.1(R536E)): do not respond to ATP
response of enzyme activity to ATP (ACOX-1.1(N437A)): did not respond to ATP
Compound: Nc1ncnc2c1ncn2[C@@H]1O[C@H](COP(=O)(O)OP(=O)(O)OP(=O)(O)O)[C@@H](O)[C@H]1O [ATP]
